Data taken from ChEMBL document CHEMBL4196230, “Design, Synthesis, and Blood-Brain Barrier Transport Study of Pyrilamine Derivatives as Histone Deacetylase Inhibitors” (ACS Med Chem Lett, 2018).

Assays:
[1] = Substrate activity at PYSOCA in human CMEC/D3 cells assessed as transporter-mediated drug uptake measured for 1 min at 37degC in presence of NH4Cl under intracellular alkalization condition; type: ADME, cell-based
Outline: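 hCMEC/D3 cells were pretreated in transport buffer with or without 30 mM NH4Cl. Uptake was then measured at 37 °C for 1 min with or without 30 mM NH4Cl (Control, Pre and Acute conditions). Mean ± S.E., n = 4.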

[2] = Substrate activity at PYSOCA in human CMEC/D3 cells assessed as transporter-mediated drug uptake measured for 2 mins at 37degC in presence of TEA; type: ADME, cell-based
[3] = Substrate activity at PYSOCA in human CMEC/D3 cells assessed as transporter-mediated drug uptake measured for 2 mins at 37degC in presence of diphenhydramine; type: ADME, cell-based
Outline: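 Uptake by hCMEC/D3 cells was measured at various substrate concentrations, at 37 °C for 2 min, with or without diphenhydramine (100 µM). Data were analysed by Michaelis-Menten and Lineweaver-Burk plots using nonlinear least-squares regression (Eqs. 1 and 2). Mean ± S.E., n = 4.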

[4] = Substrate activity at PYSOCA in human CMEC/D3 cells assessed as transporter-mediated drug uptake measured for 2 mins at 37degC in presence of tramadol; type: ADME, cell-based
[5] = Substrate activity at PYSOCA in human CMEC/D3 cells assessed as transporter-mediated drug uptake measured for 2 mins at 37degC; type: ADME, cell-based
[6] = Substrate activity at PYSOCA in human CMEC/D3 cells assessed as transporter-mediated drug uptake measured for 2 mins at 37degC in presence of clonidine; type: ADME, cell-based
[7] = Substrate activity at PYSOCA in human CMEC/D3 cells assessed as transporter-mediated drug uptake measured for 2 mins at 37degC in presence of metabolic inhibitor NaN3; type: ADME, cell-based
Outline: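 To deplete cellular ATP, hCMEC/D3 cells were pretreated with 0.1% NaN3 for 20 min. Uptake was then measured at 37 °C for 2 min. Mean ± S.E., n = 4.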

[8] = target: Histone deacetylase 1 (Homo sapiens, UniProt Q13547); assay: Inhibition of recombinant human C-terminal FLAG/His-tagged HDAC1 expressed in baculovirus infected Sf9 insect cells using HDAC substrate 3 measured after 30 mins by fluorescence assay
[9] = Substrate activity at PYSOCA in human CMEC/D3 cells assessed as transporter-mediated drug uptake measured for 2 mins at 37degC in presence of L-carnitine; type: ADME, cell-based
[10] = Substrate activity at PYSOCA in human CMEC/D3 cells assessed as transporter-mediated drug uptake measured for 2 mins at 37degC in presence of choline; type: ADME, cell-based
[11] = target: T1, Histone deacetylase 8 (Homo sapiens) (UniProt Q9BY41); assay: Inhibition of recombinant human full length C-terminal His-tagged HDAC8 expressed in baculovirus infected insect cells at 30 uM using HDAC class 2a substrate measured after 30 mins by fluorescence assay relative to control
T1 sequence (whole entry): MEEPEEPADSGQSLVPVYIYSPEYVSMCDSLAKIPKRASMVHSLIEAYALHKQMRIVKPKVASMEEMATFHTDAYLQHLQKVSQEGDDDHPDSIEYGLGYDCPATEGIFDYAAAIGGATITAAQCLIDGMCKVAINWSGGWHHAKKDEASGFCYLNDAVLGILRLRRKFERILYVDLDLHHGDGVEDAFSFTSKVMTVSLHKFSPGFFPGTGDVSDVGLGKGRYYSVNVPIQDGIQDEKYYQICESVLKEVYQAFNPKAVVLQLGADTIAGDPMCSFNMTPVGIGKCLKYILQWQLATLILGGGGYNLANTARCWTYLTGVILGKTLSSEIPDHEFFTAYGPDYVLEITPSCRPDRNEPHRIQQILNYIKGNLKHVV

[12] = target: T2, Protein deacetylase HDAC6 (Homo sapiens) (UniProt Q9UBN7); assay: Inhibition of recombinant human HDAC6 expressed in baculovirus infected insect cells at 30 uM using HDAC substrate 3 measured after 30 mins by fluorescence assay relative to control
T2 sequence (whole entry): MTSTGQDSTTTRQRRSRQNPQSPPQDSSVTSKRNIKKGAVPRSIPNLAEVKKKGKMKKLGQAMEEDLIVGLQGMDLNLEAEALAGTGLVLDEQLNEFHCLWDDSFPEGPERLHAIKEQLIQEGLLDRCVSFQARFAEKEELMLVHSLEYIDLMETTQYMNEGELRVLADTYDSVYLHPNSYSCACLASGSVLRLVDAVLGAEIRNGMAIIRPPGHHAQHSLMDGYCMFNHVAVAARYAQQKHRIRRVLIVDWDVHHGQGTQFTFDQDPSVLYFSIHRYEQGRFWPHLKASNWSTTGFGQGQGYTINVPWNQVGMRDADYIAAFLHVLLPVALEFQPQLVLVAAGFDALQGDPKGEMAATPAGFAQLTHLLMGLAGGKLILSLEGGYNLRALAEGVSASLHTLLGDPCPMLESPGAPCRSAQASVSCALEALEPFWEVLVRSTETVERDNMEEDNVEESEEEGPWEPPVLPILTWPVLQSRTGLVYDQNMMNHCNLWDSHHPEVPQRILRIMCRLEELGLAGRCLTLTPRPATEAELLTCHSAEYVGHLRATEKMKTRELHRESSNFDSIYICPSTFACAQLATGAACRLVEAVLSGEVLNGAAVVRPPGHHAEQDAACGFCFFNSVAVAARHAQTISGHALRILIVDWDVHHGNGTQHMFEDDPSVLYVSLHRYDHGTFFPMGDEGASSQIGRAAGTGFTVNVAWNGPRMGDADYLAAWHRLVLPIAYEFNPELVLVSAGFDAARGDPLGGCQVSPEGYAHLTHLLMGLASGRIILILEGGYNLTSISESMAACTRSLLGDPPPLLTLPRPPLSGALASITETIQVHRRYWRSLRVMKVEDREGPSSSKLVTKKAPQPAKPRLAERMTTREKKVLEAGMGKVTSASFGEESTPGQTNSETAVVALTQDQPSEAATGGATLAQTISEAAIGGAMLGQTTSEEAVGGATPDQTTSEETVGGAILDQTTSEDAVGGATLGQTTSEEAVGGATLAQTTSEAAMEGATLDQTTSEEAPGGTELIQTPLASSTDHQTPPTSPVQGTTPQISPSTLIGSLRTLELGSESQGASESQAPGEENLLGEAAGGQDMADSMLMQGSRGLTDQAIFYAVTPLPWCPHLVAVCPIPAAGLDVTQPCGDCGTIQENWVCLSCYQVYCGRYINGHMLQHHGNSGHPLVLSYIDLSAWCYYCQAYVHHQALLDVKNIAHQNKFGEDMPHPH

Histone deacetylase 1, sequence (Q13547 whole entry): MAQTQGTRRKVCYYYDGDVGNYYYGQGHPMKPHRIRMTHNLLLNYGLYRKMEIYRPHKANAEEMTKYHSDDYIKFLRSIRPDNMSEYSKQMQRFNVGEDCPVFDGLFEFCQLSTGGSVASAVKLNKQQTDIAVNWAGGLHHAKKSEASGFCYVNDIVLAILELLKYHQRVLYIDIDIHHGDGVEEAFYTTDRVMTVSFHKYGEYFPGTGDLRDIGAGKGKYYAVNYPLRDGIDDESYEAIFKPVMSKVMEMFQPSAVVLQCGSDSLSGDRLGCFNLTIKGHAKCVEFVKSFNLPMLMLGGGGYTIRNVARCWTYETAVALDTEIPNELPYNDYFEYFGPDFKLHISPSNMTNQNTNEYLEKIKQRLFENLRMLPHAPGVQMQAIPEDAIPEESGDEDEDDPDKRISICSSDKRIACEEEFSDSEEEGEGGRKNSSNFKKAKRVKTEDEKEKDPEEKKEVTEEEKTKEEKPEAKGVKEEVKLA

For COc1ccc(CN(CCN(C)C)c2ccc(C(=O)Nc3ccccc3N)cn2)cc1, the Activity [1] was “Not Active”, the Activity [2] was “Active” and the Activity [3] was “Not Active”. The Activity [4] was “Not Active”, the Activity [5] was “Dose-dependent effect” and the Activity [6] was “Not Active”. For the same compound, the Activity [7] was “Not Active”, the IC50 [8] was 1500 nM and the Activity [9] was “Active”. For the same compound, the Activity [10] was “Active”, the inhibition [11] was less than 10% and the inhibition [12] was less than 10%.
